PAFAH1B3 inh: PAFAH1B3 enzyme inhibitors, primary screen, biochemical, fluorescence polarization, human; recombinant PAFAH1B3, FP-rhodamine probe; inhibition, % at 3.39 µM; actives 0.28% (n = 340,000); AID 492972, 2010;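 active means inhibition above the screen-wide average of all tested compounds plus 3 SD, cut at about 25% in these data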;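 further: 0% = enzyme with DMSO only and 100% = wells lacking PAFAH1B3 protein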
PAFAH1B2 inh: PAFAH1B2 enzyme inhibitors, primary screen, biochemical, fluorescence polarization, human | actives 1.2% (n = 340,000) | inhibition, % at 3.39 µM | recombinant PAFAH1B2, FP-rhodamine activity probe | Platelet-activating factor acetylhydrolase IB subunit alpha2 (Homo sapiens), P68402;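 active means inhibition above the mean of all tested compounds plus 3 SD, cut at about 24% in these data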;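 further: 0% = enzyme with DMSO and 100% = wells lacking PAFAH1B2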
Target sequence (P68402 whole entry, looked up): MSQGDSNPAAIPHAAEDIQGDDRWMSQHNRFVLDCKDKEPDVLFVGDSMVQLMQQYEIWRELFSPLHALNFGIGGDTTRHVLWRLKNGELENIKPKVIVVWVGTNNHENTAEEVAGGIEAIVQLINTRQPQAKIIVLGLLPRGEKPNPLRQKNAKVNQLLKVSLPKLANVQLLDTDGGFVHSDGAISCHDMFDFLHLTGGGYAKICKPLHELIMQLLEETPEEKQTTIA
PAFAH2 FP inh: PAFAH2 enzyme inhibitors, primary screen, biochemical, fluorescence polarization, human | recombinant PAFAH2, FP-rhodamine activity probe | Platelet-activating factor acetylhydrolase 2, cytoplasmic (Homo sapiens), Q99487 | actives 0.99% (n = 340,000) | inhibition, % at 3.39 µM;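 active means inhibition above the mean over all tested compounds plus 3 SD, cut at about 30% in these data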;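 further: inhibitors block probe labeling of enzyme so polarization drops; 0% = enzyme with DMSO and 100% = wells lacking PAFAH2 protein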
ARFGAP1 inhibitor: inhibitors of rat ARFGAP1 GAP activity, primary screen, biochemical, fluorescence polarization, GDP tracer; ADP-ribosylation factor GTPase-activating protein 1 (Rattus norvegicus), Q62848; Arfgap1-stimulated ARF1 GTP hydrolysis, GDP FP detection; inhibition, % at 16.5 µM; actives 0.26% (n = 360,000); AID 651572, 2012;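 active means inhibition above a per-plate limit, mean inhibition of low control wells plus 3 SD, cut at about 25% in these data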;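 further: 0% = DMSO wells with enzyme and 100% = wells lacking Arfgap1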
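Repeats: one replicate per compound; assay system: rat Arfgap1 catalytic domain, aa 1-136; times: enzyme reaction 120 min at 25 °C after 20 min preincubation; detection: FP of antibody-bound GDP Alexa 633 tracer, ex 620/em 688 nm; benchmarks: high control wells lacking Arfgap1, low control full reaction with DMSO; reagent: human ARF1(Δ1-17)-GTP substrate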
pPAFAH FP inh: pPAFAH enzyme inhibitors, primary screen, biochemical, fluorescence polarization, human. AID 463082, 2010. actives 1.5% (n = 330,000). inhibition, % at 3.39 µM. recombinant pPAFAH, FP-rhodamine probe fluorescence polarization;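 active means inhibition above the mean inhibition across the screen plus 3 SD, cut at about 25% in these data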;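 further: inhibitors block binding of the rhodamine activity-based probe so polarization drops; 0% = enzyme with DMSO and 100% = wells lacking pPAFAH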
ASAP1 inh: inhibitors of human ASAP1 ArfGAP activity, primary screen, biochemical, fluorescence polarization; actives 0.19% (n = 360,000); Arf-GAP with SH3 domain, ANK repeat and PH domain-containing protein 1 (Homo sapiens), …; inhibition, % at 16.5 µM; ASAP1-stimulated ARF1 GTP hydrolysis, GDP FP detection; in the data active means inhibition above about 25%;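 further: 0% = vehicle with enzyme and substrate and 100% = no enzyme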
Target sequence (Q9ULH1 325-724 limits assumed): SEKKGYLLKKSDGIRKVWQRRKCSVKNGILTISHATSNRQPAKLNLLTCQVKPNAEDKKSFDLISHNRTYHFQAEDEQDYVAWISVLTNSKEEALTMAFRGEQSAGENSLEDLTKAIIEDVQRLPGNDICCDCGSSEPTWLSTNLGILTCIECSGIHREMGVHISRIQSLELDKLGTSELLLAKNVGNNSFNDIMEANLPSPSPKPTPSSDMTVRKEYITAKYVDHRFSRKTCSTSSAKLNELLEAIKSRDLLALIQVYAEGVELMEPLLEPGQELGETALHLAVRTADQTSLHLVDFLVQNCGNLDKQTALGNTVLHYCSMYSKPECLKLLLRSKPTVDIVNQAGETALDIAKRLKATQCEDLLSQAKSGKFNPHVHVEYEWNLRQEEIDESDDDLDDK
* hit, by the source's call; . = no result given. The list is not random: actives were taken first. Their share in the collection is about 2.7%.

SMILES	PAFAH1B3 inh	PAFAH1B2 inh	PAFAH2 FP inh	ARFGAP1 inhibitor	pPAFAH FP inh	ASAP1 inh
COc1cc(/C=C/C(=O)OCC(=O)NC(=O)NC2CCCC2)ccc1OCC#N	2.7	3.9	12.6	1.6	.	5.8
Cc1ccc(C(=O)NCc2cccnc2)cc1S(=O)(=O)Nc1ccccc1	-7.0	0.2	12.8	0.5	26.9*	-0.9
CCCc1ccc(-c2cc(NC(=O)Cc3c(C)[nH]c4ccccc34)ccc2N(C)c2cccnc2)cc1	.	.	.	1.1	.	-8.9
Oc1ccc2ccccc2c1N=Nc1ccc(F)cc1	-43.4	-42.2	-112.9	-5.8	-6.1	-5.4
O=C(Cc1cn(Cc2ccccc2)c2ccccc12)Nc1ccc(Nc2cccnc2)c(Br)c1	.	.	.	13.6	.	3.4
C/C(=C1/SC(N2CC(C)OC(C)C2)=NC1=O)c1ccccc1 (stereo not given)	5.7	8.0	-1.4	2.4	28.3*	-0.8
CCCCNC(=O)c1ccc(CS(=O)(=O)Cc2ccccc2F)o1	6.2	9.1	-1.4	-2.1	25.2*	-3.1
COc1ccc(NC(=O)CCN2C(=O)NC3(CCCC3)C2=O)cc1Cl	5.1	8.0	6.4	-8.0	-1.9	-16.8
O=[N+]([O-])/C(C(=C(Cl)Cl)N1CCOCC1)=C1\NCCO1	2.0	0.8	13.0	3.7	5.1	0.5
CCCNC(=O)COc1ccc(S(=O)(=O)Nc2ccc(C)cc2)cc1	-0.4	6.9	-5.1	-10.9	30.2*	-11.0
O=C(CCC1CCCN(C(=O)CCCc2ccccc2)C1)N1CCN(c2ccccn2)CC1 (stereo not given)	4.5	7.4	-1.9	4.6	25.5*	-8.8
COc1ccc(/C=C/C(=O)OCc2cc(=O)n3c(n2)sc2ccccc23)cc1	-15.6	2.8	-2.1	2.5	-4.2	22.9
O=C1c2ccccc2-c2onc3ccc(NCCCn4ccnc4)c1c23	.	.	.	.	104.7*	.
CC(NS(=O)(=O)c1ccccc1Cl)C1CC2CCC1C2 (stereo not given)	0.3	26.1*	-8.9	7.9	3.4	0.5
O=C(Nc1cccc(-c2nn[nH]n2)c1)c1csc2c1CCCC2	1.1	2.3	-3.5	.	-5.9	.
Cc1cccc(NS(=O)(=O)c2ccc(C(=O)N3CC(C)OC(C)C3)cc2)c1C (stereo not given)	9.0	3.4	3.9	6.7	28.6*	5.6
Cc1cc(N2CCCC2=O)cc(C)c1S(=O)(=O)NCCOc1ccc(C(C)(C)C)cc1	1.6	40.1*	1.6	5.2	3.1	9.0
Cc1cc(F)ccc1S(=O)(=O)N1CCCOC1CNC(=O)C(=O)NCCc1ccccc1 (stereo not given)	5.0	27.0*	-19.4	5.2	10.9	2.7
N#Cc1c(N)sc2c1CCCCCC2	5.9	28.5*	4.3	-11.7	9.3	16.9
O=S(=O)(NCC1CCN(Cc2ccccc2)CC1)c1ccccc1C(F)(F)F	-0.9	9.1	-1.6	0.2	4.4	-4.4
COc1cc(NC(=O)COc2ccccc2[N+](=O)[O-])ccc1NC(=O)c1ccco1	7.4	1.9	6.8	6.0	13.4	-0.3
O=C(Nc1ccc(Cl)cc1)c1cccc(S(=O)(=O)Nc2ccccn2)c1	8.0	6.3	5.0	10.3	2.4	-1.0
CC(=O)c1sc(N/N=C\c2c(O)ccc3ccccc23)nc1C	12.1	7.5	18.4	-2.5	34.3*	-7.4
Cn1c(CCN2CCN(c3ccccn3)CC2)nc2cc(NS(=O)(=O)c3ccc(Cl)cc3)ccc21	0.4	25.6*	0.7	2.7	14.4	-2.3
CCCOc1ccc(C(=O)O/N=C(\CC)c2ccc(C)cc2)cc1	-1.5	-3.7	-4.0	10.9	20.4	-11.4
SMILES	PAFAH1B3 inh	PAFAH1B2 inh	PAFAH2 FP inh	ARFGAP1 inhibitor	pPAFAH FP inh	ASAP1 inh
CCOc1ccc(NS(=O)(=O)c2ccc(-c3coc(C)n3)cc2)cc1	10.4	3.2	2.7	-1.2	29.5*	3.0
CCCCN(CC)CCCNC(=O)c1cc2c(=O)[nH]c3ccccc3c2s1	7.5	0.1	0.2	11.3	1.4	0.9
COC(=O)C1=C(C)N(C)C(=NCc2ccccc2C(F)(F)F)NC1c1ccc(F)cc1 (stereo not given)	.	.	.	-5.3	.	6.4
O=C(Cc1c[nH]c2ccccc12)Nc1ccc(Nc2cccnc2)c(Br)c1	.	.	.	-4.0	.	10.4
CCN(CC)C(=O)[C@H]1C[C@@H]2[C@H](C[C@@H](c3ccccc3)[C@H]1C)N(c1ccc(F)cc1)C(=O)N2C/C=C(\C)CCC=C(C)C	.	.	.	3.5	.	-7.9
CC(=O)C1=C(O)C(=O)N(Cc2ccccc2)C1c1ccc(Cl)cc1 (stereo not given)	2.9	29.0*	7.5	0.4	-3.4	9.8
C/C(=N\OC(=O)c1ccc(F)cc1)c1ccc(F)c(F)c1	-5.5	22.2	37.3*	5.5	3.2	2.3
Clc1ccc(COc2cccc(CNCc3ccncc3)c2)cc1	6.1	33.0*	5.9	-18.0	6.9	1.9
COc1ccc(S(=O)(=O)N2CCC3(CC2)CC(=O)c2ccccc2O3)cc1OC	10.9	4.6	-2.4	3.6	-1.8	11.5
O=C(NCc1ccc(F)cc1)C(=O)NCC1OCCCN1S(=O)(=O)c1cccs1 (stereo not given)	2.2	29.8*	-13.7	-1.6	7.5	-4.4
CC(C)OCCCNC(=O)c1ccc(CS(=O)(=O)Cc2ccccc2F)o1	10.6	0.4	-7.3	-3.3	3.6	-6.0
CCCCCCCCN1C(=O)[C@@H](CC(=O)NCC2CCCCC2)C[C@@]2(C(=O)OC)C1=C[C@H](C(C)(C)C)O[C@@H]2C	.	.	.	5.6	.	-8.2
COc1ccccc1CNC(=O)COc1cc2c(c3oc(=O)cc(C)c13)CCC(C)(C)O2	2.1	26.7*	18.0	6.0	12.2	-2.6
O=C(N/N=C/c1c[nH]c2ccc(Br)cc12)c1ccn(Cc2ccc(Cl)cc2)n1	4.9	0.0	-12.4	11.4	5.8	14.8
O=C(N/N=C\c1cc(Br)cs1)C1COc2ccccc2O1 (stereo not given)	4.3	7.7	-6.5	14.8	3.0	3.0
CC/C(=N\OC(=O)c1ccc(OC(C)C)cc1)c1ccc(C)cc1	0.3	1.3	9.3	-10.3	28.9*	9.7

Compound activity: PubChem, The Scripps Research Institute Molecular Screening Center
